In ChEMBL document CHEMBL1649328, “Assessment of pandemic and seasonal influenza A (H1N1) virus susceptibility to neuraminidase inhibitors in three enzyme activity inhibition assays” (Antimicrob Agents Chemother, 2010):

How the values were obtained:
Influenza A virus [1] = test: Ratio of IC50 for influenza A (A/Montana/02/2009 (H1N1)) virus harboring neuraminidase H275Y mutant to IC50 for influenza A (A/Washington/29/2009 (H1N1)) virus expressing wild type enzyme by NA-star substrate based chemiluminescent assay; format: functional
Influenza A virus [2] = test: Ratio of IC50 for influenza A (A/Osaka/180/2009 (H1N1)) virus harboring neuraminidase H275Y mutant to IC50 for influenza A (A/Washington/29/2009 (H1N1)) virus expressing wild type enzyme by fetuin substrate based colorimetric assay; format: functional
How it was run: (§1)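 Colorimetric NA inhibition using a virus dilution that gave 0.4–0.8 OD549. Virus preincubated 1 h at 37°C with half-log inhibitor dilutions (0.03–1,000 nM final) in MES/CaCl2 pH 6.0 buffer. Fetuin (5.5 mg/ml final) then added for 18 h at 37°C. Released sialic acid detected by periodate oxidation and thiobarbituric acid, butanol extraction, read at 549 nm. IC50 curve-fitted, ≥2 experiments. Ratio is variant IC50 over wild-type reference IC50.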

Influenza A virus [3] = test: Ratio of IC50 for influenza A (A/Singapore/91/2009 (H1N1))virus harboring neuraminidase H275Y mutant to IC50 for influenza A (A/Washington/29/2009 (H1N1)) virus expressing wild type enzyme by MUNANA substrate based fluorometric assay; format: functional
How it was run: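 Fluorometric NA inhibition in MES/CaCl2 buffer, pH 6.0. Virus preincubated 30 min at 37°C with ten half-log inhibitor dilutions (0.03–1,000 nM final), then MUNANA (100 μM final) added for 30 min at 37°C. Stopped with 0.1 M glycine in 25% ethanol, pH 10.7. Read at ex 365/em 450 nm. IC50 curve-fitted, mean of ≥3 experiments. Ratio is variant IC50 over wild-type reference IC50.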

Influenza A virus [4] = test: Ratio of IC50 for influenza A (A/North Carolina/01/2009 (H1N1)) virus harboring neuraminidase H275Y mutant to IC50 for influenza A (A/Washington/29/2009 (H1N1)) virus expressing wild type enzyme by MUNANA substrate based fluorometric assay; format: functional
Influenza A virus [5] = test: Ratio of IC50 for influenza A (A/North Carolina/01/2009 (H1N1)) virus harboring neuraminidase H275Y mutant to IC50 for influenza A (A/Washington/29/2009 (H1N1)) virus expressing wild type enzyme by NA-star substrate based chemiluminescent assay; format: functional
Influenza A virus [6] = test: Ratio of IC50 for influenza A (A/Osaka/180/2009 (H1N1)) virus harboring neuraminidase H275Y mutant to IC50 for influenza A (A/Washington/29/2009 (H1N1)) virus expressing wild type enzyme by MUNANA substrate based fluorometric assay; format: functional
Influenza A virus [7] = test: Antiviral activity against influenza A (A/North Carolina/01/2009 (H1N1)) virus harboring neuraminidase H275Y mutant after 16 to 18 hrs by fetuin substrate based colorimetric assay; format: functional, organism-based
How it was run: (§2)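 Colorimetric NA inhibition with fetuin substrate. Virus was diluted in NA-Star buffer (26 mM MES, 4 mM CaCl2, pH 6.0) to give OD549 of 0.4–0.8 after 18 h. It was preincubated with ten half-log inhibitor dilutions (0.03–1,000 nM final) for 1 h at 37°C, then with fetuin (5.5 mg/ml final) for 16–18 h at 37°C. Released sialic acid was read at 549 nm after periodate/TBA reaction and butanol extraction. IC50 came from a Vmax·[1−x/(K+x)] fit, mean of ≥2 experiments.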

Influenza A virus [8] = test: Ratio of IC50 for influenza A (A/North Carolina/02/2009 (H1N1)) virus harboring neuraminidase H275Y mutant to IC50 for influenza A (A/Washington/10/2008 (H1N1)) virus expressing wild type enzyme by fetuin substrate based colorimetric assay; format: functional
Influenza A virus [9] = test: Antiviral activity against influenza A (A/Singapore/57/2009 (H1N1)) virus harboring neuraminidase H275Y mutant after 16 to 18 hrs by fetuin substrate based colorimetric assay; format: functional, organism-based; how it was run: as §2
Influenza A virus [10] = test: Antiviral activity against influenza A (A/Osaka/180/2009 (H1N1)) virus harboring neuraminidase H275Y mutant after 30 mins by MUNANA substrate based fluorometric assay; format: functional, organism-based
How it was run: (§3)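 Fluorometric NA inhibition with MUNANA (100 μM final). Titrated virus in NA-Star buffer (26 mM MES, 4 mM CaCl2, pH 6.0) was preincubated with ten half-log inhibitor dilutions (0.03–1,000 nM final) for 30 min at 37°C, then with substrate for 30 min at 37°C. The reaction was stopped with 0.1 M glycine in 25% ethanol, pH 10.7, and 4-methylumbelliferone was read at ex 365/em 450 nm. IC50 came from a Vmax·[1−x/(K+x)] fit, mean of ≥3 experiments.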

Influenza A virus [11] = test: Antiviral activity against influenza A (A/Hong Kong/2369/2009 (H1N1)) virus harboring neuraminidase H275Y mutant after 16 to 18 hrs by fetuin substrate based colorimetric assay; format: functional, organism-based; how it was run: as §2
Influenza A virus [12] = test: Ratio of IC50 for influenza A (A/Washington/29/2009 (H1N1)) virus harboring neuraminidase H275Y mutant to IC50 for influenza A (A/Washington/29/2009 (H1N1)) virus expressing wild type enzyme by NA-star substrate based chemiluminescent assay; format: functional
How it was run: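 Chemiluminescent NA inhibition in MES 26 mM/CaCl2 4 mM buffer, pH 6.0. […] Luminescence read for 0.1 s. IC50 from the fit y = Vmax·{1 − [x/(K + x)]}, mean of ≥3 experiments. Ratio is the H275Y variant IC50 over the pandemic wild-type reference IC50.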

Influenza A virus [13] = test: Ratio of IC50 for influenza A (A/Singapore/91/2009 (H1N1)) virus harboring neuraminidase H275Y mutant to IC50 for influenza A (A/Washington/29/2009 (H1N1)) virus expressing wild type enzyme by fetuin substrate based colorimetric assay; format: functional; how it was run: as §1
Influenza A virus [14] = test: Ratio of IC50 for influenza A (A/Hong Kong/2369/2009 (H1N1)) virus harboring neuraminidase H275Y mutant to IC50 for influenza A (A/Washington/29/2009 (H1N1)) virus expressing wild type enzyme by MUNANA substrate based fluorometric assay; format: functional
Influenza A virus [15] = test: Ratio of IC50 for influenza A (A/New York/18/2009 (H1N1)) virus harboring neuraminidase H275Y mutant to IC50 for influenza A (A/Washington/10/2008 (H1N1)) virus expressing wild type enzyme by fetuin substrate based colorimetric assay; format: functional
Influenza A virus [16] = test: Antiviral activity against influenza A (A/Montana/02/2009 (H1N1)) virus harboring neuraminidase H275Y mutant after 30 mins by NA-star substrate based chemiluminescent assay; format: functional, organism-based
How it was run: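 Titrated virus in NA-Star buffer (26 mM MES, 4 mM CaCl2, pH 6.0) was preincubated with ten half-log inhibitor dilutions (0.03–1,000 nM final) for 30 min at 37°C, then with substrate for 30 min at room temperature. Accelerator solution was added and luminescence read for 0.1 s. IC50 came from a Vmax·[1−x/(K+x)] fit, mean of ≥3 experiments.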

Influenza A virus [17] = test: Antiviral activity against influenza A (A/Singapore/57/2009 (H1N1)) virus harboring neuraminidase H275Y mutant after 30 mins by MUNANA substrate based fluorometric assay; format: functional, organism-based; how it was run: as §3
Influenza A virus [18] = test: Antiviral activity against influenza A (A/Osaka/180/2009 (H1N1)) virus harboring neuraminidase H275Y mutant after 16 to 18 hrs by fetuin substrate based colorimetric assay; format: functional, organism-based; how it was run: as §2

| Structure (SMILES) | Ratio IC50 (Influenza A virus [1]) | Ratio IC50 (Influenza A virus [2]) | Ratio IC50 (Influenza A virus [3]) | Ratio IC50 (Influenza A virus [4]) | Ratio IC50 (Influenza A virus [5]) | Ratio IC50 (Influenza A virus [6]) | IC50 (Influenza A virus [7]) [nM] | Ratio IC50 (Influenza A virus [8]) | IC50 (Influenza A virus [9]) [nM] | IC50 (Influenza A virus [10]) [nM] | IC50 (Influenza A virus [11]) [nM] | Ratio IC50 (Influenza A virus [12]) | Ratio IC50 (Influenza A virus [13]) | Ratio IC50 (Influenza A virus [14]) | Ratio IC50 (Influenza A virus [15]) | IC50 (Influenza A virus [16]) [nM] | IC50 (Influenza A virus [17]) [nM] | IC50 (Influenza A virus [18]) [nM] |
| --- | --- | --- | --- | --- | --- | --- | --- | --- | --- | --- | --- | --- | --- | --- | --- | --- | --- | --- |
| C/C=C\[C@@H]1C[C@H](C(=O)O)N[C@H]1[C@@H](NC(C)=O)[C@](C)(CCC)OC | 6 | 3 | 1 | 4 | 5 | 5 | 2.32 | 1 | 1.58 | 2.44 | 3.56 | 5 | 1 | 3 | 1 | 1 | 1.39 | 4.08 |
| CCC(CC)[C@H](NC(C)=O)[C@@H]1[C@H](O)[C@@H](C(=O)O)C[C@H]1NC(=N)N [PERAMIVIR ANHYDROUS] | 136 | 398 | 1 | 831 | 125 | 488 | 105 | 1 | 84.8 | 97.6 | 162 | 89 | 1 | 641 | 1 | 15 | 122 | 195 |
